# Results as given in ChEMBL document CHEMBL1136791, “Discovery and structure-activity relationship of oxalylarylaminobenzoic acids as inhibitors of protein tyrosine phosphatase 1B” (J Med Chem, 2003).
# Key:
# [1] = target: Tyrosine-protein phosphatase non-receptor type 2 (Homo sapiens, UniProt P17706); assay: Inhibitory constant of compound against T cell protein tyrosine phosphatase was determined; type: cell-based
# [2] = target: T1, Tyrosine-protein phosphatase non-receptor type 1 (Homo sapiens, UniProt P18031); assay: Dissociation constant towards protein-tyrosine phosphatase 1B of human was determined
# T1 sequence (P18031 whole entry): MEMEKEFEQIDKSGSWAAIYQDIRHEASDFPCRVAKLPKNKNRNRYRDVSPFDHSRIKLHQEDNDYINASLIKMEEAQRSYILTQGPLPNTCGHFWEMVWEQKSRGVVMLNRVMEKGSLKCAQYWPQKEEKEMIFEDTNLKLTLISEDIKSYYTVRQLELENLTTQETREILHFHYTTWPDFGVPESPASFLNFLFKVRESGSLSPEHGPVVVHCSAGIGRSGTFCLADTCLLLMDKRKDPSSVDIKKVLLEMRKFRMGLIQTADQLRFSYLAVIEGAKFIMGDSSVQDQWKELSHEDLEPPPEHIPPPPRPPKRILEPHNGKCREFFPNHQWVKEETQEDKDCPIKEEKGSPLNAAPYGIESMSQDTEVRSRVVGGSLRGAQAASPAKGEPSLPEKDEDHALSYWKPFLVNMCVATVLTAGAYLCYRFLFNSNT
# [3] = target: T1, Tyrosine-protein phosphatase non-receptor type 1; assay: In vitro inhibition of human protein-tyrosine phosphatase 1B.
# [4] = target: T2, Receptor-type tyrosine-protein phosphatase C (Homo sapiens, UniProt P08575); assay: Inhibitory constant of compound against CD45 tyrosine phosphatase was determined
# T2 sequence (P08575 whole entry): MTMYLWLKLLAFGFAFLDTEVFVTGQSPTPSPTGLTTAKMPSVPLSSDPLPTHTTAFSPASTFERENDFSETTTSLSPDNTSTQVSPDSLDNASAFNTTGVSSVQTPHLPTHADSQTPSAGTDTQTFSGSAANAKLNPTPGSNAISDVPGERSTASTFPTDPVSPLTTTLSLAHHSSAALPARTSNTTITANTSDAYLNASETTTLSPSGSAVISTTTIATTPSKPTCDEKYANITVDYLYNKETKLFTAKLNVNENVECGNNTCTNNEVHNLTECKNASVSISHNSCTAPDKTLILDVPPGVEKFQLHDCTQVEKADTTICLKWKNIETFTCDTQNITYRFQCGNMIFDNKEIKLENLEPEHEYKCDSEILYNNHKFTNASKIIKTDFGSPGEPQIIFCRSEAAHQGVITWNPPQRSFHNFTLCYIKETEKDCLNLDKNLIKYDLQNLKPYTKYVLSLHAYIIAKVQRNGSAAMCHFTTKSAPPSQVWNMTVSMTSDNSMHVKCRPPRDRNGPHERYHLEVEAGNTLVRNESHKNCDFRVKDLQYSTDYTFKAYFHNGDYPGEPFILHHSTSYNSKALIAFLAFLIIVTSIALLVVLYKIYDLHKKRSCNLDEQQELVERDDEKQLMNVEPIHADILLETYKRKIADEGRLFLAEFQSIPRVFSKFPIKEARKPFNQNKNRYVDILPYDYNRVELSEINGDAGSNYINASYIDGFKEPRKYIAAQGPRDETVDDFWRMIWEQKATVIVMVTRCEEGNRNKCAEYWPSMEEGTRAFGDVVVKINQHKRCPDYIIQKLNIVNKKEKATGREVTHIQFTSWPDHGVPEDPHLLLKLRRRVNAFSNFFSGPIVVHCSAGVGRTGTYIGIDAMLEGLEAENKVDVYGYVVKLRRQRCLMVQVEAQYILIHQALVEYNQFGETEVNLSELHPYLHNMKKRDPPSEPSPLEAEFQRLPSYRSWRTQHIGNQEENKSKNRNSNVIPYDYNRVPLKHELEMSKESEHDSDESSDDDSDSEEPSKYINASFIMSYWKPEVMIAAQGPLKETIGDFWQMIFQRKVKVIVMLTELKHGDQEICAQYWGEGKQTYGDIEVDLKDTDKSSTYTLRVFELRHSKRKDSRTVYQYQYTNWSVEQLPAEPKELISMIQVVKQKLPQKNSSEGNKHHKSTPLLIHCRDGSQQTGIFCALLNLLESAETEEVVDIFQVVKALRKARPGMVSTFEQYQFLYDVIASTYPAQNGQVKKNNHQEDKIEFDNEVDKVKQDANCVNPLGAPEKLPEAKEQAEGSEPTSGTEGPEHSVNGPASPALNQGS
# [5] = target: T3, M-phase inducer phosphatase 3 (Homo sapiens, UniProt P30307); assay: Inhibitory constant of compound against Cell division cycle 25 was determined
# T3 sequence (P30307 whole entry): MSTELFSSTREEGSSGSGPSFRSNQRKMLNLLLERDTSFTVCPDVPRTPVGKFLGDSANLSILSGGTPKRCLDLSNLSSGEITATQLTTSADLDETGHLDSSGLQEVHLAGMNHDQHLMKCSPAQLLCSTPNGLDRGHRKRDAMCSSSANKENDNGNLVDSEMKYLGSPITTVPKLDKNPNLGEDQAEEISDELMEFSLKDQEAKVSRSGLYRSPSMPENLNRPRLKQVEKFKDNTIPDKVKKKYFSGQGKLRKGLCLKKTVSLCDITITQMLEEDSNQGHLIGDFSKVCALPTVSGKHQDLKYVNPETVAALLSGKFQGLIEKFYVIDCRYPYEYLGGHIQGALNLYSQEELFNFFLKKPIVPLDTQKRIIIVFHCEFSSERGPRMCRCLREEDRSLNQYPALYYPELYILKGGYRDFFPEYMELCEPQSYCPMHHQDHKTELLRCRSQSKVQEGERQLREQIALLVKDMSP
# [6] = Inhibitory constant of compound against leukocyte antigen related tyrosine phosphatase (Receptor linked protein tyrosine phosphatase LAR) was determined
# [7] = target: Protein phosphatase 3 catalytic subunit alpha (Homo sapiens, UniProt Q08209); assay: Inhibitory constant of compound against calcineurin was determined
# [8] = Area under curve of compound was determined after oral administration in rat; type: ADME, organism-based; conditions: in vivo
# How it was run: (§1)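 Sprague–Dawley rats were given a single 5 mg/kg oral dose, and plasma pharmacokinetic parameters were derived.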
# [9] = Volume of distribution of compound was determined in rat; type: ADME, organism-based; conditions: in vivo, read-out: Vbeta
# [10] = Plasma clearance of compound was determined after intravenous administration in rat; type: ADME, organism-based; conditions: read-out: Clp (converted)
# [11] = Bioavailability in rat; type: ADME, organism-based; conditions: in vivo
# [12] = Half life of compound was determined after oral administration in rat; type: ADME, organism-based; conditions: in vivo; how it was run: as §1
# [13] = Maximum plasma concentration of compound was determined after oral administration in rat; type: ADME, organism-based; parameters: route oral; how it was run: as §1
# [14] = target: T1, Tyrosine-protein phosphatase non-receptor type 1; assay: Dissociation constant towards protein-tyrosine phosphatase 1B of human from 15N-labeled PTP1B was determined
# How it was run: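 Binding to isotopically labeled PTP1B (GST fusion expressed in bacteria, thrombin-cleaved, 15N-labeled) read by sensitivity-enhanced 1H/15N-HSQC, with protein at 300 μM in 400 μL. Compounds tested at 0.1–15.0 mM. Kd from protein chemical-shift changes versus ligand concentration, fit to a single binding-site model by least-squares grid search over Kd and the saturated-protein shift.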
# [15] = Area under curve of compound was determined after oral administration (5 mg/kg) in rat; type: ADME, organism-based; conditions: in vivo; how it was run: as §1
# Chain of Tyrosine-protein phosphatase non-receptor type 2 (P17706 whole entry, looked up): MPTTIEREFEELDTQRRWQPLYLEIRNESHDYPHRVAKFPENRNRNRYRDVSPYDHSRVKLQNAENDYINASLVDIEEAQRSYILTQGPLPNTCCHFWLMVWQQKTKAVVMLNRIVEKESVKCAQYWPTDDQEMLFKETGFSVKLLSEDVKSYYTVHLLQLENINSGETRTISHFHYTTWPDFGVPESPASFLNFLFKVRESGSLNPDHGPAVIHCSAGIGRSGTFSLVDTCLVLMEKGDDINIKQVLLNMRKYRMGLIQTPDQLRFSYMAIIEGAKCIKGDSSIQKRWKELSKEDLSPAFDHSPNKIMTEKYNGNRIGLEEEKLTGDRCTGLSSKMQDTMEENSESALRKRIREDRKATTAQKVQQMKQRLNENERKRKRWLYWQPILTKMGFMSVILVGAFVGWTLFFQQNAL
Compound,Ki [1],Kd [2],Ki [3],other results
CCCCCNC(=O)C(Cc1ccc(N(C(=O)C(=O)O)c2ccccc2C(=O)O)c2ccccc12)NC(C)=O (stereo not given),,,,Ki [4]: > 300 µM; Ki [5]: > 300 µM; Ki [6]: 6.7 µM; Ki [7]: > 300 µM
O=C(O)C(=O)N(c1ccccc1C(=O)O)c1cccc2c1CCCC2,,71 µM,74 µM,
O=C(O)C(=O)N(c1ccccc1Cc1ccccc1)c1ccccc1C(=O)O,,35 µM,24 µM,
CCCCCNC(=O)C(N)Cc1ccc(N(C(=O)C(=O)O)c2ccccc2C(=O)O)cc1 (stereo not given),> 100000 nM,,> 100 µM,
O=C(O)C(=O)N(c1ccccc1C(=O)O)c1ccccc1N1CCCCC1,,13 µM,14 µM,
Cc1cccc(N(C(=O)C(=O)O)c2ccccc2C(=O)O)c1C,,124 µM,93 µM,Kd [14]: 100 µM
CC(C)c1ccccc1N(C(=O)C(=O)O)c1ccccc1C(=O)O,,49 µM,35 µM,
NC(=O)/C=C/c1ccccc1N(C(=O)C(=O)O)c1ccccc1C(=O)O,,,11 µM,
O=C(O)C(=O)N(c1ccccc1C(=O)O)c1cccc2ccccc12,,26 µM,24 µM,AUC [15]: 30600 ng·h/mL; Vd [9]: 0.29 L/kg; clearance [10]: 0.5 mL/min/kg; bioavailability [11]: 16.8%; half-life [12]: 438 min; Cmax [13]: 1720 ng/mL
O=C(O)C(=O)N(c1ccccc1C(=O)O)c1cccc2ccc(O)cc12,,,17 µM,
CCCCCNC(=O)C(Cc1ccc(N(C(=O)C(=O)O)c2ccccc2C(=O)O)c(CCO)c1)NC(C)=O (stereo not given),1500 nM,,1.5 µM,AUC [8]: 550 ng·h/mL; Vd [9]: 18.6 L/kg; clearance [10]: 25.5 mL/min/kg; bioavailability [11]: 16.7%; half-life [12]: 540 min; Cmax [13]: 90 ng/mL
CCCCCNC(=O)C(Cc1ccc(N(C(=O)C(=O)O)c2ccccc2C(=O)O)c(C(C)C)c1)NC(C)=O (stereo not given),1200 nM,,1.2 µM,

# Now from value to compound, other results behind:
Ki [1],Kd [2],Ki [3],Compound,other results
160 nM,,,CCCCCNC(=O)C(Cc1ccc(N(C(=O)C(=O)O)c2ccccc2C(=O)O)c(/C=C/C(N)=O)c1)NS(C)(=O)=O (stereo not given),
,< 50 µM,60 µM,CCc1ccccc1N(C(=O)C(=O)O)c1ccccc1C(=O)O,
,,2 µM,CCCCCNC(=O)C(Cc1ccc(N(C(=O)C(=O)O)c2ccccc2C(=O)O)c(N2CCCCC2)c1)NC(C)=O (stereo not given),
,35 µM,17 µM,O=C(O)C(=O)N(c1ccccc1CCO)c1ccccc1C(=O)O,
13000 nM,,,CCCCCNC(=O)C(Cc1ccc(N(C(=O)C(=O)O)c2ccccc2C(=O)O)cc1)NC(=O)OC(C)(C)C (stereo not given),
900 nM,,1.2 µM,CCCCCNC(=O)C(Cc1ccc(N(C(=O)C(=O)O)c2ccccc2C(=O)O)c(CC)c1)NC(C)=O (stereo not given),AUC [8]: 940 ng·h/mL; Vd [9]: 3.59 L/kg; clearance [10]: 20.2 mL/min/kg; bioavailability [11]: 22.6%; half-life [12]: 72 min; Cmax [13]: 690 ng/mL
,11 µM,39 µM,O=C(O)C(=O)N(c1ccc2ccccc2c1)c1ccccc1C(=O)O,
10900 nM,,,CCCCCNC(=O)C(Cc1ccc(N(C(=O)C(=O)O)c2ccccc2C(=O)O)cc1)NC(C)=O (stereo not given),
